One assay concerns the target T1, FFAR4 (Homo sapiens, UniProt Q5NUL3).
T1 sequence (Q5NUL3 1-361): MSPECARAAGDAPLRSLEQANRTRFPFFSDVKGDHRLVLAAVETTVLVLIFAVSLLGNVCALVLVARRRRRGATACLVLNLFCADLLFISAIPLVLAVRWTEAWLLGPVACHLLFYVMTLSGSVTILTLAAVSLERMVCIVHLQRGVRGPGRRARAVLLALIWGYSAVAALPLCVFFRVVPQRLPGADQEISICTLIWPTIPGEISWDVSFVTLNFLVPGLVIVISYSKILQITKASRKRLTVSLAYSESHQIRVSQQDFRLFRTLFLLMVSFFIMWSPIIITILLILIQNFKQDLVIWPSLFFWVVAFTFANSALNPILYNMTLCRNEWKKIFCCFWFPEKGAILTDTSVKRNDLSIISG
As to the kind of experiment: NanoBiT-G-protein dissociation assay for FFAR4. As to conditions: FFAR4 (b17 prints FFARs). It counts as cell-based.

For the next assay, the system named is CNRs. The assay can be described thus: NanoBiT-G-protein dissociation assay for CNRs. The assay is classed as cell-based, human.
The target of a further assay is human LPA1 L278A mutant (Homo sapiens, UniProt Q92633, L278A). As to the kind of experiment: NanoBiT-G-protein dissociation assay, LPA1 L278A mutant. The assay is classed as cell-based. The procedure, abridged:
(§1)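 Human LPA1 (N-terminal FLAG-tagged, wild type or point mutant) is co-transfected into HEK293T cells with LgBiT-Gαi1, untagged Gβ1 and SmBiT-Gγ2 C68S. After 1 d, cells are resuspended in HBSS with 0.01% fatty-acid-free BSA and loaded with coelenterazine for 2 h.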

Another assay addresses human LPA1 W210A mutant (Homo sapiens, UniProt Q92633, W210A). As to the kind of experiment: NanoBiT-G-protein dissociation assay, LPA1 W210A mutant. It counts as cell-based. Summed up: as §1
Another assay addresses human LPA1 (Homo sapiens, UniProt Q92633). As to the kind of experiment: NanoBiT-G-protein dissociation assay. The assay is classed as cell-based. Summed up: as §1
In the next assay the target is human LPA1 W271F mutant (Homo sapiens, UniProt Q92633, W271F). As to the kind of experiment: NanoBiT-G-protein dissociation assay, LPA1 W271F mutant. The assay is classed as cell-based. The procedure, abridged: as §1

The structures appear in SMILES notation.

Sequence of human LPA1 (Q92633 whole entry): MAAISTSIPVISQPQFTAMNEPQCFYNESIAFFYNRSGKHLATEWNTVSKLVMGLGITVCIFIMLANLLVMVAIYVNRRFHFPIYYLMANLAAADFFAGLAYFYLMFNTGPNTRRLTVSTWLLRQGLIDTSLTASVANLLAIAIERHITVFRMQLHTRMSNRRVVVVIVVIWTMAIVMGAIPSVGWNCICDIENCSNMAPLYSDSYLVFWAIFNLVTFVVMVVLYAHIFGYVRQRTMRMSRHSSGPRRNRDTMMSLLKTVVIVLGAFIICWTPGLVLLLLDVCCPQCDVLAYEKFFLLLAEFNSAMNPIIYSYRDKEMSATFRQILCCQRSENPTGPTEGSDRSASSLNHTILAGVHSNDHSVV
Sequence of human LPA1 W210A mutant (Q92633 whole entry W210A): as the sequence (Q92633 whole entry) above, with W210A counted along it
Sequence of human LPA1 W271F mutant (Q92633 whole entry W271F): as the sequence (Q92633 whole entry) above, with W271F counted along it
Sequence of human LPA1 L278A mutant (Q92633 whole entry L278A): as the sequence (Q92633 whole entry) above, with L278A counted along it

For `CCc1oc2c([C@H](CO)N(CC)CC)cccc2c1C` [CpY, (2R)-2-(diethylamino)-2-(2-ethyl-3-methyl-benzofuran-7-yl)ethanol], the “effect on receptor” value at FFAR4 and with CNRs was “no activity” each time. The “response of mutant compared with wild type” value at human LPA1 L278A mutant is listed as “reduced the activity”; on human LPA1 W210A mutant, “responsive”; on human LPA1 W271F mutant it was “reduction in response”. In addition, a half-maximal response at human LPA1 (EC50, WT LPA1) (EC50) required 0.95 nM. The “Emax relative to LPA” value on human LPA1 (compared with LPA) is recorded as 1.5 fold. In addition, the “agonistic activity (EC50) relative to LPA” value on human LPA1 (compared with LPA) was found to be 20 fold.

These data come from PMC11541586 (Communications Biology, 2024).
